NR2E3 ag-1 = activates human NR2E3 receptor. Q9Y5X4. CHO-S Gal4-NCOR/VP16-NR2E3 two-hybrid, luciferase. inhibition of corepressor binding, % at 3.98 µM. 360,000 compounds, 0.35% hits. AID 602229;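 active means inhibition above the mean of all tested compounds plus 3 SD, cut at about 70% in these data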;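 further: 0% = DMSO with NR2E3 transfected cells and 100% = cells lacking NR2E3 construct; higher means lower luciferase signal from less NR2E3 corepressor binding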
GalR3 antagonist = blocks the human galanin receptor 3 | O60755 | HEK293 GalR3-CNG cAMP membrane potential fluorescence; galR3 body fused to GalR1 C-terminus | inhibition, % at 3 µM | 360,000 compounds, 0.44% hits | AID 651719;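 active means inhibition above the screen-wide average plus 3 SD, cut at about 13% in these data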;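 further: forskolin and galanin both at EC90 stimulate the cells; cAMP rise reported by CNG channel membrane potential dye signal; 0% = forskolin plus galanin with DMSO and 100% = forskolin alone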
NR2E3 ag-2 = agonists of human nuclear receptor NR2E3 | GST-NR2E3/biotin-RetCOR TR-FRET, 1536-well | inhibition of corepressor binding, % at 4.78 µM | 320,000 compounds, 0.12% hits | AID 2300;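 active means percent inhibition above the cutoff of mean plus 3 SD of all tested compounds, set per screening campaign, cut at about 20% in these data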;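 further: 0% = DMSO wells and 100% = biotin wells as full block of FRET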
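Material: NR2E3–RetCOR corepressor complex / Amount: 1.35 nM GST-NR2E3 / Medium: Tris pH 7.5 / Compound: single nominal compound dose of 4.8 µM / Incubation: 5 h at 4 °C / Technique: TR-FRET, Eu(K)-anti-GST donor, streptavidin-D2 acceptor, ex 340, em 617/671 nm / Read-out basis: percent loss of FRET ratio relative to control wells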
697 NFkB inh = lowers PMA/ionomycin-induced NF-kB signal in 697 B cells; 697 B-cell NF-kB luciferase reporter, 16 h; inhibition, % at 4 µM; 330,000 compounds, 0.33% hits; AID 435022; in the data active means inhibition above about 35%
Jurkat NFkB inh = lowers PMA/ionomycin-induced NF-kB signal in Jurkat cells. PMA/ionomycin-induced NF-kB luciferase reporter, luminescence. inhibition, % at 4 µM. 330,000 compounds, 0.53% hits; in the data active means inhibition above about 50%
JMJD2C inh = human JMJD2C demethylase inhibition; 330,000 compounds, 0.069% hits; AID 2099; inhibition, % at 2.35 µM; Q9H3R0; GST-JMJD2C(1-420) H3K9me3 demethylation, DELFIA europium;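 active means more than half of a compound's replicate wells show inhibition beyond 50%, single wells judged on their own value; inconclusive means some, but no more than half, of replicates pass 50% inhibition; inactive means no replicate passes 50% inhibition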;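 further: signal counts dimethyl H3K9 product captured on neutravidin plate; 0% = median of DMSO wells and 100% = 0.3 times that DMSO median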
Target sequence (Q9H3R0 1-420 limits assumed): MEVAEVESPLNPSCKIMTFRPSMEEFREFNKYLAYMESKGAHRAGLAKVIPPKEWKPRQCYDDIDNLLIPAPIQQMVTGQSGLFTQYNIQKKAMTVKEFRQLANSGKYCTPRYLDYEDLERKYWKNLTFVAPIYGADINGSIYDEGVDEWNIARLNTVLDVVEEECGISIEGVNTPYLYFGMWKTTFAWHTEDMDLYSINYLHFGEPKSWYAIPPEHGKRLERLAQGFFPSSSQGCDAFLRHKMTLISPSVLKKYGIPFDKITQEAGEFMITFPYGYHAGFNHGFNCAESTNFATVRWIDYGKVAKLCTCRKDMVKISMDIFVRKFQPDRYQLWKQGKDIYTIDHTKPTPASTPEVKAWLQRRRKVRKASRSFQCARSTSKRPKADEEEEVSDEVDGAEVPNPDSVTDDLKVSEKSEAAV
NR2E3 ag confirm = confirmation of human NR2E3 agonists; inhibition, % at 3.98 µM; shares compounds with NR2E3 ag-1; CHO-S mammalian two-hybrid NR2E3-NCOR, luciferase luminescence; 2,300 compounds, 51% hits;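 active means average inhibition above a cutoff equal to the mean inhibition of all tested compounds plus one SD, cut at about 70% in these data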;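 further: 0% = DMSO in NR2E3 cells and 100% = DMSO in cells lacking NR2E3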
GAL4-VP16 luc = reduces GAL4-VP16 reporter signal in NR2E3 counterscreen | CHO-S GAL4-VP16 luciferase reporter, luminescence | inhibition, % at 3.98 µM | shares compounds with NR2E3 ag-1 | 2,300 compounds, 29% hits;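 active means mean inhibition above a cutoff equal to the average over all tested compounds plus one standard deviation, cut at about 70% in these data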;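 further: luciferase from a UAS reporter driven by GAL4-VP16 transactivation; 0% = DMSO with VP16-transfected cells and 100% = DMSO with cells lacking VP16; higher means less reporter light so more repression of VP16 activity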
The depositor's hits bear a star; i = inactive; ? = inconclusive; · = no result given. In the library only some 1.5% were active in any assay of this set; here they are far more common.

SMILES	NR2E3 ag-1	GalR3 antagonist	NR2E3 ag-2	697 NFkB inh	Jurkat NFkB inh	JMJD2C inh	NR2E3 ag confirm	GAL4-VP16 luc
C=CCOC1COC2C(OCC=C)COC12 (configuration not stated)	18	-5	·	·	·	·	·	·
COc1cccc(CNC(=O)CCN2C(=O)[C@@H]3Cc4ccccc4CN3C2=O)c1	1	-7	1	-18	2	9	·	·
CCOC(=O)Cn1c(=O)c(-c2cc(Br)ccc2N)nc2ccccc21	76*	-4	1	13	-1	2	80*	68
CCOC(=O)Nc1ccc2c(c1)OCO2	-65	-8	-4	-54	-30	6	·	·
CC(=O)Oc1ccccc1Cn1c(C)c(C(=O)NCc2cccc([N+](=O)[O-])c2)sc1=O	-3	-5	·	·	·	·	·	·
COc1ccc2[nH]c(=O)c(CN(C3CCCCC3)C(c3nnnn3Cc3ccco3)C(C)C)cc2c1 (configuration not stated)	-34	·	3	-9	-10	-8	·	·
CCCCNC(=O)N1CCC(CCC(=O)N(C)Cc2ccccc2)CC1	-18	-11	2	6	-12	-17	·	·
O=S(=O)(Nc1nc(-c2ccccc2)cs1)c1cccc(C(F)(F)F)c1	71*	-8	0	1	-6	4	88*	76*
CCOc1ccc2oc(C(=O)NC(C)(C)CC)c(C)c2c1	-56	-4	-4	-48	-38	26	·	·
COc1ccc([C@@]23Oc4cc(OC)cc(OC)c4[C@]2(O)[C@H](O)[C@H](C(=O)N(C)C)[C@H]3c2ccccc2)cc1	101*	2	·	·	·	·	98*	96*
COc1cccc(OC)c1C(=O)Nc1ccc(N2CCN(C(=O)c3cccs3)CC2)cc1	17	-2	2	-4	-1	4	·	·
Cc1cccc(N(C(=O)c2nsc(Cl)c2Cl)C(C(=O)NC2CCCC2)c2ccc(O)cc2)c1 (configuration not stated)	-3	2	1	0	-36	-5	·	·
COc1ccc(Cl)cc1NS(=O)(=O)c1cccc(C(=O)NCCCN2CCCC2=O)c1	27	-3	-3	-5	-26	15	·	·
CN1CCN(c2ccc(NC(=O)N3CCc4ccccc43)cc2)CC1	49	-9	0	-90	-56	2	26	-32
O=C1NC[C@@H](c2ccccc2)OC(=O)[C@H](Cc2ccc(F)cc2)C/C=C\C[C@H]1CC(=O)N(CCO)Cc1ccccc1	16	-3	·	11	-3	-4	·	·
CCC(=O)N1CCCc2cc(S(=O)(=O)N3CCN(c4ccccn4)CC3)ccc21	69	-1	-1	1	12	26	93*	6
O=C1NC(=S)SC1=Cc1ccccc1Cl	67	-4	·	·	·	·	79*	73*
CNC(=O)c1nnsc1S(=O)c1ccc(Cl)cc1 (configuration not stated)	-33	-3	·	5	49	-21	·	·
COc1ccc(CCN(C)C(=O)c2cccc(S(=O)(=O)N3CCN(c4ccc(F)cc4)CC3)c2)cc1OC	61	1	·	·	·	·	61	47
CC1CCCN(C2(O)C(=O)Nc3ccc(Cl)cc32)C1 (configuration not stated)	-6	-10	0	5	12	-10	·	·
O=C(c1ccc(CSc2nc3ccncc3[nH]2)cc1)N1CCN(c2cccc(Cl)c2)CC1	88*	·	2	-20	31	9	98*	69
Cc1nnc(NC(=O)CSc2nc3c(c(=O)n2C)SC(C)C3)s1 (configuration not stated)	-11	·	5	5	-6	-11	·	·
OC[C@@H]1CN(Cc2cccc3ccccc23)C[C@H](n2cnc3c(NCc4ccco4)ncnc32)O1	53	-8	·	·	·	·	6	8
CCCCC(C)Sc1nc2c([nH]1)c(=S)n(C)c(=O)n2C (configuration not stated)	87*	-5	·	·	·	·	87*	61
Cc1ccc2ccc3cccnc3c2n1	67	-8	1	·	·	2	45	9
SMILES	NR2E3 ag-1	GalR3 antagonist	NR2E3 ag-2	697 NFkB inh	Jurkat NFkB inh	JMJD2C inh	NR2E3 ag confirm	GAL4-VP16 luc
CC(=O)N(C1=C(N2CCOCC2)C(=O)c2ccccc2C1=O)c1ccc(C(=O)O)cc1	21	-7	-1	18	1	11	·	·
COc1cccc(N2CCN(c3nc(-c4ccccc4C)cc(=O)[nH]3)CC2)c1	93*	-13	·	28	18	26	98*	2
Cc1c(N/N=C(\C#N)C(=O)c2ccc(Cl)cc2)c(=O)n(-c2ccccc2)n1C	17	-2	1	·	·	-3	·	·
Cn1cnc([N+](=O)[O-])c1NC(C)(C)C	4	4	1	4	-7	2	·	·
N#C/C(=N\Nc1ccc(Cl)cc1)C(=O)c1ccccc1	99*	-3	3	-28	-8	12	100*	91*
COC(=O)[C@]12CCCCC=C1N(CCc1ccc(OC)c(OC)c1)C(=O)[C@H](CC(=O)NCc1cccs1)C2	·	-7	·	·	·	·	·	·
CC(=O)Nc1ccc(S(=O)(=O)NCCSCc2c(Cl)cccc2Cl)cc1	62	-5	1	-7	9	-1	71*	58
CCCCOc1ncnc2c1[nH]c1ccccc12	79*	-6	-1	-33	22	24	92*	64
CCN1CCN(C(=O)c2cccc(OC3CCN(S(=O)(=O)N(C)C)CC3)c2)CC1	-58	-2	-3	-9	-26	-7	·	·
CC(Oc1ccc(Br)cc1)C(=O)NNC(=O)CCN1CCN(c2ccccc2)CC1 (configuration not stated)	-11	-7	2	10	5	3	·	·
CCOC(=O)C1=C(C)NC2=C(C(=O)CCC2)C1c1cc(OC)ccc1OC (configuration not stated)	8	-1	-1	-25	-4	-2	·	·
COC(=O)C12OCC34C(CC5C(C)=C(O)C(=O)CC5(C)C3C(O)C1O)OC(=O)C(OC(=O)C=C(C)C)C24 (configuration not stated)	103*	-3	·	·	·	·	99*	98*
C=CCn1c(SCC(=O)Nc2sccc2C(N)=O)nc2ccccc2c1=O	6	-4	-3	-5	17	6	·	·
NCCCCCNC(=O)c1[nH]cnc1C(=O)N[C@@H](Cc1ccccc1)C(=O)OCc1ccccc1	4	-2	·	6	15	-21	·	·
Cc1cc(-n2c(C)cc(C(=O)CSc3[nH]c(=O)cc(C(F)(F)F)c3C#N)c2C)no1	98*	-8	4	18	2	-12	99*	89*
COc1ccc(S(=O)(=O)NCc2ccccn2)cc1NC(=O)c1ccc(Cl)cc1	-2	-4	-1	-39	25	158	·	·
COc1cccc(NC(=O)C2(C)CCN2C(=O)Cc2ccc(C(C)C)cc2)c1 (configuration not stated)	-3	-7	·	·	·	·	·	·

Assay outcomes: PubChem, several laboratories
